Consider one molecule from ChEMBL document CHEMBL5608193, “Discovery of bivalent small molecule degraders of cyclin-dependent kinase 7 (CDK7)” (Eur J Med Chem, 2024).

Activity calls are given as the source filed them. The calls are words filed in the database; no cut-off is given here.

The subject of data set [1] is Jurkat. The data set can be described thus: Antiproliferative activity against human Jurkat cells assessed as cell viability measured after 72 hrs by CellTiter-Glo assay. The data set is classed as functional, cell-based. A digest of the protocol:
(§1)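 Cells grown in RPMI 1640 with 10% heat-inactivated FBS and penicillin/streptomycin at 37 °C, 5% CO2, mycoplasma-negative. Seeded at 10^4/ml. Compounds dispensed digitally from 10 mM or 1 mM DMSO stocks, DMSO equalized, triplicate wells. After 72 h, CellTiter-Glo added for 10–15 min at room temperature and luminescence read.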
(Cellular ATP, detected with luciferase, serves as a proxy for viable cell number.)

Data set [2] deals with T1, von Hippel-Lindau disease tumor suppressor/Cyclin-dependent kinase 7 (Homo sapiens) (UniProt P50613+P40337). The data set can be described thus: PROTAC activity at CDK7/VHL in human Jurkat cells assessed as degradation of CDK7 at 1 uM measured after 16 hrs incubation by immunoblot analysis relative to control. The data set is classed as cell-based. A digest of the protocol: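 Jurkat cells given VHL-recruiting compounds at 0.1 or 1 μM for 16 h. RIPA lysis, BCA normalization, 4–20% SDS-PAGE, nitrocellulose transfer. CDK7 (1:1000) and β-actin probed overnight at 4 °C, IRDye secondaries, Odyssey detection. Quantified against control, mean ± SEM from three independent biological replicates.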

Data set [3] has as its system Jurkat. The experiment in a line: Potency index, ratio of YKL-5-167 IC50 to test compound IC50 for antiproliferative activity against human Jurkat cells assessed as cell viability measured after 72 hrs by CellTiter-Glo assay. The data set is classed as functional.
The next data set relates to OVCAR-3. The data set can be described thus: Antiproliferative activity against human OVCAR-3 cells assessed as cell viability measured after 72 hrs by CellTiter-Glo assay. The data set is classed as functional, cell-based. Conditions: OVCAR-3, 72 h. The procedure, abridged: as §1
A further data set has as its target CDK7/Cyclin H/MNAT1 (Homo sapiens, UniProt P50613). The data set can be described thus: Inhibition of CDK7/CycH/MNAT1 (unknown origin) assessed as change in TR-FRET ratio using Cdk7/9tide as substrate and ATP by in vitro Adapta Eu kinase assay. It counts as protein-complex assay. The procedure, abridged: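 Adapta Eu kinase assay run at ThermoFisher on CDK7/Cyclin H/MNAT1 with ATP at Km.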

A further data set concerns SU-DHL-5. The data set can be described thus: Antiproliferative activity against human SU-DHL-5 cells assessed as cell viability measured after 72 hrs by CellTiter-Glo assay. It counts as functional, cell-based. Conditions: SU-DHL-5, 72 h. A digest of the protocol:
as §1

Data set [4] is described as follows: Tmax in male CD1 mouse at 3 mg/kg, IV measured upto 24 hrs by LC-MS/MS-39 analysis. It counts as ADME, organism-based. Conditions: in vivo. The procedure, abridged: (§2)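 Three male CD1 mice given a single 3 mg/kg intravenous dose. Plasma prepared on ice by centrifugation (2000 g, 5 min, 4 °C) within 15 min, held at about −70 °C. Acetonitrile precipitation, then LC-MS/MS quantitation. Mean ± SD, n=3.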

Data set [5] has as its target T1, von Hippel-Lindau disease tumor suppressor/Cyclin-dependent kinase 7 (Homo sapiens). The experiment in a line: PROTAC activity at CDK7/VHL in human Jurkat cells assessed as degradation of CDK7 at 0.1 uM by immunoblot analysis. The data set is classed as cell-based. The following applies: time 0.5-24 hrs, TDE = time-dependent effect. The procedure, abridged:
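Jurkat time course at 0.1 μM, lysates taken at set time points from 0.5 up to 24 h. CDK7 immunoblotted after RIPA lysis, SDS-PAGE and near-infrared detection with β-actin loading control.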

Data set [6] addresses von Hippel-Lindau disease tumor suppressor/Cyclin-dependent kinase 5 (Homo sapiens) (UniProt Q00535+P40337). The data set can be described thus: PROTAC activity at CDK5/VHL in human Jurkat cells assessed as degradation of CDK7 measured at 10 to 500 nM after 6 hrs incubation by Western blotting analysis. It counts as cell-based. Conditions: dose 10-500 nM. (A western blot detects proteins with antibodies after separation by electrophoresis.)

Data set [7] has as its target T1, von Hippel-Lindau disease tumor suppressor/Cyclin-dependent kinase 7 (Homo sapiens). The experiment in a line: PROTAC activity at CDK7/VHL in human Jurkat cells assessed as degradation of CDK7 measured after 6 hrs incubation by immunoblot analysis. The data set is classed as cell-based. Conditions: dose 10-5000 nM.
The target is the same in data set [8]. The data set can be described thus: PROTAC activity at CDK7/VHL in human Jurkat cells assessed as degradation of CDK7 in presence of 0.5 uM MG132 at 0.1 uM measured after 6 hrs incubation by immunoblot analysis. It counts as cell-based. A digest of the protocol:
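Jurkat cells pretreated 2 h with MG132, MLN-4924, YKL-5–167 or a VHL ligand, then given degrader for 6 h. CDK7 immunoblotted: RIPA lysis, SDS-PAGE, anti-CDK7 1:1000, IRDye secondaries.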

Data set [9] can be described thus: Observed clearance in male CD1 mouse at 3 mg/kg, IV measured upto 24 hrs by LC-MS/MS-39 analysis. Conditions: in vivo. The data set is classed as ADME, organism-based. A digest of the protocol: as §2
Data set [10] can be described thus: Observed clearance in male CD1 mouse at 10 mg/kg, IP measured upto 24 hrs by LC-MS/MS-39 analysis. It counts as ADME, organism-based. Conditions: in vivo. The procedure, abridged:
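Male CD1 mice, n=3, one 10 mg/kg intraperitoneal dose. Blood sampled at 0, 0.25, 0.5, 1, 2, 4, 6, 8 and 24 h. Kept on wet ice and spun to plasma (2000 g, 5 min, 4 °C) within 15 min, stored at about −70 °C. Protein precipitation with acetonitrile, then LC-MS/MS. Values are mean ± SD of three mice.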

The nature of data set [11]: AUClast in male CD1 mouse at 3 mg/kg, IV measured upto 24 hrs by LC-MS/MS-39 analysis. The data set is classed as ADME, organism-based. The following applies: in vivo. A digest of the protocol:
as §2

In data set [12] the target is Cyclin-dependent kinase 7 (Homo sapiens) (UniProt P50613). The data set can be described thus: Induction of degradation of CDK7 in human […]-knockout Jurkat cells at 0.01 to 1 uM measured after 6 hrs incubation by immunoblot analysis. The following applies: dose 0.01-1 µM. It counts as cell-based. A digest of the protocol:
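Parental and VHL-knockout Jurkat cells treated with degrader for 6 h, then CDK7 western blot (RIPA lysis, 4–20% SDS-PAGE, β-actin control, infrared detection).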

For data set [13], the target named is von Hippel-Lindau disease tumor suppressor/LON peptidase N-terminal domain and RING finger protein 2 (Homo sapiens) (UniProt P40337+Q1L5Z9). The data set can be described thus: PROTAC activity at LONRF2/VHL in human Jurkat cells assessed as degradation of LONRF2 measured at 0.1 to 5 uM after 6 hrs incubation by Western blotting analysis. The data set is classed as cell-based. Conditions: dose 0.1-5 µM.

In data set [14] the target is von Hippel-Lindau disease tumor suppressor/Cyclin-dependent kinase 1 (Homo sapiens) (UniProt P06493+P40337). The experiment in a line: PROTAC activity at CDK1/VHL in human Jurkat cells assessed as degradation of CDK7 measured at 10 to 500 nM after 6 hrs incubation by Western blotting analysis. The data set is classed as cell-based. Conditions: dose 10-500 nM.
The target of data set [15] is von Hippel-Lindau disease tumor suppressor/Cyclin-dependent kinase 2 (Homo sapiens) (UniProt P24941+P40337). The data set can be described thus: PROTAC activity at CDK2/VHL in human Jurkat cells assessed as degradation of CDK7 measured at 10 to 500 nM after 6 hrs incubation by Western blotting analysis. It counts as cell-based. Conditions: dose 10-500 nM.
The target of data set [16] is T1, von Hippel-Lindau disease tumor suppressor/Cyclin-dependent kinase 7 (Homo sapiens). The data set can be described thus: PROTAC activity at CDK7/VHL in human Jurkat cells assessed as degradation of CDK7 measured at 0.1 to 5 uM after 6 hrs incubation by Western blotting analysis. The data set is classed as cell-based. Conditions: dose 0.1-5 µM. A digest of the protocol:
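Jurkat cells dosed across a concentration series up to 5 μM for 6 h. CDK7 immunoblot via RIPA lysis, 4–20% SDS-PAGE, IRDye secondaries. Quantified as mean ± SEM from three independent biological replicates.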

The target of data set [17] is von Hippel-Lindau disease tumor suppressor/Cyclin-dependent kinase 6 (Homo sapiens) (UniProt Q00534+P40337). The experiment in a line: PROTAC activity at CDK6/VHL in human Jurkat cells assessed as degradation of CDK7 measured at 10 to 500 nM after 6 hrs incubation by Western blotting analysis. It counts as cell-based. Conditions: dose 10-500 nM.
The target in data set [18] is von Hippel-Lindau disease tumor suppressor/Cyclin-dependent kinase 4 (Homo sapiens) (UniProt P11802+P40337). The data set can be described thus: PROTAC activity at CDK4/VHL in human Jurkat cells assessed as degradation of CDK7 measured at 10 to 500 nM after 6 hrs incubation by Western blotting analysis. It counts as cell-based. Conditions: dose 10-500 nM.
Sequence of von Hippel-Lindau disease tumor suppressor/Cyclin-dependent kinase 4 (Homo sapiens) (P11802 2-303 limits assumed): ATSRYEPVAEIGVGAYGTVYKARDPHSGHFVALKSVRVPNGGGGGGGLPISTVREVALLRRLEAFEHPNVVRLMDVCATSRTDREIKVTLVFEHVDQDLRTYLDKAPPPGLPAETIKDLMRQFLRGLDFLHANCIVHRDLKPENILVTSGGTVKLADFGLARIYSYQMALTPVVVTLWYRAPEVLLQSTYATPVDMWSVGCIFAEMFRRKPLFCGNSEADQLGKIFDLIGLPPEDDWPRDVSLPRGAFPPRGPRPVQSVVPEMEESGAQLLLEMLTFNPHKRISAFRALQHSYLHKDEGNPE
Sequence of von Hippel-Lindau disease tumor suppressor/Cyclin-dependent kinase 4 (Homo sapiens) (P40337 whole entry partner): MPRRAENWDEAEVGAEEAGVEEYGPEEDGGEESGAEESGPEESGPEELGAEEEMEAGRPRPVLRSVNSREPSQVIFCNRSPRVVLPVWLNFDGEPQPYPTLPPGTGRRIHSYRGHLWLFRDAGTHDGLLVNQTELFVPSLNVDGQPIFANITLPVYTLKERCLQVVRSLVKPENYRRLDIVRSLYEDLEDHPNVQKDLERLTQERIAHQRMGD

T1 sequence (P40337 whole entry, looked up): as the sequence (P40337 whole entry partner) above
T1 sequence (P50613 whole entry, looked up): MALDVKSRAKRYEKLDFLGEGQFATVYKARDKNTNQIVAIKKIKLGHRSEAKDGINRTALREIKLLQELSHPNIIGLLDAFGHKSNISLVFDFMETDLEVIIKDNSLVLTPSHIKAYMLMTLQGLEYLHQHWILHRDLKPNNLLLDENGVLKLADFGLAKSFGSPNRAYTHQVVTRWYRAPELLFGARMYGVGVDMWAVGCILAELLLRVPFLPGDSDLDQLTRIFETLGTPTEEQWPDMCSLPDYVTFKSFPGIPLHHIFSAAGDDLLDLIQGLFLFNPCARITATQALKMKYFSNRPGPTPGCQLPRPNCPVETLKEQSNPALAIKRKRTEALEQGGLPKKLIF
Sequence of Cyclin-dependent kinase 7 (Homo sapiens) (P50613 whole entry): as the sequence (P50613 whole entry, looked up) above
Sequence of von Hippel-Lindau disease tumor suppressor/LON peptidase N-terminal domain and RING finger protein 2 (Homo sapiens) (P40337 whole entry, looked up, the tested form may be a part): as the sequence (P40337 whole entry partner) above
Sequence of von Hippel-Lindau disease tumor suppressor/LON peptidase N-terminal domain and RING finger protein 2 (Homo sapiens) (Q1L5Z9 whole entry, looked up, the tested form may be a part): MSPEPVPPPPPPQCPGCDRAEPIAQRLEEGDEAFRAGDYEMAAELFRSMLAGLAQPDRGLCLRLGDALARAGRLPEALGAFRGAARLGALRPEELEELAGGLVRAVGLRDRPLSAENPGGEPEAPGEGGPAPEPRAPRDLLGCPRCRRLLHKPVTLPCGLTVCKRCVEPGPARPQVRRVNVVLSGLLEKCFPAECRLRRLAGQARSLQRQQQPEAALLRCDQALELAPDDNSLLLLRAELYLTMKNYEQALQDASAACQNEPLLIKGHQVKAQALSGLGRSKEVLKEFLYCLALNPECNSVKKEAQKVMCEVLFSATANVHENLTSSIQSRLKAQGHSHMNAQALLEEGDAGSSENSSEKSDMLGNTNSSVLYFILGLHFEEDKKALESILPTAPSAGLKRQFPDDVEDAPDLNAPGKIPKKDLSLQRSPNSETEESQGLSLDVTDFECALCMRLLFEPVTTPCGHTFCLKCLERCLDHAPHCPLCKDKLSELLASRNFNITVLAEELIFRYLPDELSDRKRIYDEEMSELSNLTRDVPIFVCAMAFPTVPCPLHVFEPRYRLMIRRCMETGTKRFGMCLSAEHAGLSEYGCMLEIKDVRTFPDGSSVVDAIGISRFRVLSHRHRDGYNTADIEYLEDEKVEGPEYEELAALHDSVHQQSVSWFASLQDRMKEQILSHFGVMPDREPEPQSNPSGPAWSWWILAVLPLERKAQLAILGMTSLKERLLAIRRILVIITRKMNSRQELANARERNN
Sequence of von Hippel-Lindau disease tumor suppressor/Cyclin-dependent kinase 5 (Homo sapiens) (P40337 whole entry, looked up): as the sequence (P40337 whole entry partner) above
Sequence of von Hippel-Lindau disease tumor suppressor/Cyclin-dependent kinase 5 (Homo sapiens) (Q00535 whole entry, looked up): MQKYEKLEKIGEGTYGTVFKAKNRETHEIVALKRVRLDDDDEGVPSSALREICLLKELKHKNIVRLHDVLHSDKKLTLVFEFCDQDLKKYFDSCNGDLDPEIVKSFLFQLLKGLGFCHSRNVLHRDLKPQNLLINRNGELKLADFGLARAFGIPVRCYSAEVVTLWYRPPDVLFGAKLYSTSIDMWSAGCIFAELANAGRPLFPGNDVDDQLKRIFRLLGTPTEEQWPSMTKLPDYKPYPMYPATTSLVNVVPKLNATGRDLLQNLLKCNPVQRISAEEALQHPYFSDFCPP
Sequence of von Hippel-Lindau disease tumor suppressor/Cyclin-dependent kinase 6 (Homo sapiens) (P40337 whole entry, looked up): as the sequence (P40337 whole entry partner) above
Sequence of von Hippel-Lindau disease tumor suppressor/Cyclin-dependent kinase 6 (Homo sapiens) (Q00534 whole entry, looked up): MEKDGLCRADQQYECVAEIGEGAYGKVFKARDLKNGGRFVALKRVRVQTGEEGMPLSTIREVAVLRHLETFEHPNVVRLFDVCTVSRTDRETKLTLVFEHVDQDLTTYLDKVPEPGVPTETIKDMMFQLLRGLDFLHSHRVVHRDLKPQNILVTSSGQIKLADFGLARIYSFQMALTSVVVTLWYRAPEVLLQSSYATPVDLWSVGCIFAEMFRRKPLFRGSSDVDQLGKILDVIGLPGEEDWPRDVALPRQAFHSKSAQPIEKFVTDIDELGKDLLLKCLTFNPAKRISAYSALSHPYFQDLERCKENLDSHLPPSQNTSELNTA
Sequence of von Hippel-Lindau disease tumor suppressor/Cyclin-dependent kinase 1 (Homo sapiens) (P06493 whole entry, looked up): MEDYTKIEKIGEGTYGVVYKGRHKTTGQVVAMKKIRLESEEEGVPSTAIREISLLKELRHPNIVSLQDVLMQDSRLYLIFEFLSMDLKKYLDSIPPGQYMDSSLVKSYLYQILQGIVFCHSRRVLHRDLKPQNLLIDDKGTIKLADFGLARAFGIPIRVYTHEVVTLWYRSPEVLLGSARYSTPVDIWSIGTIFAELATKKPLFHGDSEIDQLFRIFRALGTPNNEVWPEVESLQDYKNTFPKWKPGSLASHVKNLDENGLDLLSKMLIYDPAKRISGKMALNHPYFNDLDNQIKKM
Sequence of von Hippel-Lindau disease tumor suppressor/Cyclin-dependent kinase 1 (Homo sapiens) (P40337 whole entry, looked up): as the sequence (P40337 whole entry partner) above
Sequence of CDK7/Cyclin H/MNAT1 (P51946 whole entry): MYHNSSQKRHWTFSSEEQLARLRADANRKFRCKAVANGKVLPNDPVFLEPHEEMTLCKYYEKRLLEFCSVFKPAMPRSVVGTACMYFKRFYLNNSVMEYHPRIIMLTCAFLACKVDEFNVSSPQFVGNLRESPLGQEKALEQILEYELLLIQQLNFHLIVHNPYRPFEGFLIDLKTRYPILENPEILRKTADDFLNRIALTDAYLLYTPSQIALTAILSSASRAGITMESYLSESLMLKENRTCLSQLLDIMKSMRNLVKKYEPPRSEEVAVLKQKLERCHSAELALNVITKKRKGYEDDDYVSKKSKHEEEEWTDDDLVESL
Sequence of CDK7/Cyclin H/MNAT1 (P50613 whole entry): as the sequence (P50613 whole entry, looked up) above
Sequence of CDK7/Cyclin H/MNAT1 (P51948 whole entry, further chain): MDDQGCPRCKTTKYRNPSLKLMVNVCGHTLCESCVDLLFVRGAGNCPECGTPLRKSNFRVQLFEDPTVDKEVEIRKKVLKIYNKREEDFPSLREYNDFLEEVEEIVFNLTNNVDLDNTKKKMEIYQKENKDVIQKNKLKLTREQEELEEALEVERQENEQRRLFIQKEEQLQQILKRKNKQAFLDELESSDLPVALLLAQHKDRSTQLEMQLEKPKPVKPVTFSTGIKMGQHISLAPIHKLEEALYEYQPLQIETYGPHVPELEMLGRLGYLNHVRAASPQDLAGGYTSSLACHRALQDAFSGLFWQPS

For `Cc1ncsc1-c1ccc([C@H](C)NC(=O)[C@@H]2C[C@@H](O)CN2C(=O)[C@@H](NC(=O)CCCC#Cc2ccc(C(=O)Nc3n[nH]c4c3CN(C(=O)N[C@H](CN(C)C)c3ccccc3)C4(C)C)cc2)C(C)(C)C)cc1`, the IC50 (commonly the concentration that inhibits the measured activity by half) in the data set on Jurkat [1] was found to be 160 nM; in the data set on OVCAR-3, 780 nM; at CDK7/Cyclin H/MNAT1 it was 20.1 nM; in the data set on SU-DHL-5 it was 52 nM. Also, the Activity is 95% in data set [2] and “Tde” in data set [5]. The Ratio with Jurkat [3] is on record as 7. Besides, the Tmax – broadly, the time from dosing to the highest level – in data set [4] worked out at 4.98 min. Further, the outcome in data set [6], in data set [8], in [12], in data set [13], in data set [14] and in [15] was inactive. Further, the result in data set [17] and in data set [18] was inactive. Also, in data set [7], the Efficacy entry was “Dose-Dependent Effect”. For the same molecule, in [9], the clearance (in general, the rate of elimination divided by the concentration) amounted to 8.3 mL/min/kg. Also, the CL/F (commonly clearance divided by bioavailability, as obtained after extravascular dosing) in data set [10] came out at 8.7 mL/min/kg. Besides, the AUClast in [11] was 6.12 µM·h. For the same molecule, the result in data set [16] was Active.
